The text below walks through data of PMC3074353 (Biochemistry, 2011).

In assay [1] the target is T1, RPTPα (amino acids 224–802) (Homo sapiens, UniProt P18433). Kind of assay: PTP activity assay with synthetic pY peptides as substrates, RPTPα. In kind it is biochemical. To be noted: for Km: same buffer pH 7.4, mean ± SD, three or more independent experiments; for kcat/KM: same buffer pH 7.4, three or more independent experiments.
In assay [2] the target is T2, PTP1B (amino acids 1–321) (Homo sapiens, UniProt P18031).
T2 sequence (P18031 1-321): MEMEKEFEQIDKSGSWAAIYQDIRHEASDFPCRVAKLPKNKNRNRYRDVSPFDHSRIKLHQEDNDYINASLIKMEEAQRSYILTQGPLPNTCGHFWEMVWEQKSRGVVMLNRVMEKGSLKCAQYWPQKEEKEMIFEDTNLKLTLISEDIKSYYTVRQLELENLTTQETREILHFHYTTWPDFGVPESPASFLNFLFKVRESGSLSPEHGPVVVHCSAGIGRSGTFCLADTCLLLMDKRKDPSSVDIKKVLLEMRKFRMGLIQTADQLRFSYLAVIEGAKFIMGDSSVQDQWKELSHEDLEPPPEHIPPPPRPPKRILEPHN
To be noted: ref [36], cited from earlier work.

For assay [3], the system named is catalytic domain of SHP-2 [SHP-2(ΔSH2)]. The assay is described as follows: PTP activity assay with synthetic pY peptides as substrates, SHP-2. In kind it is biochemical. To be noted: for Km / kcat/KM: same buffer pH 7.4, three or more independent experiments; for Km: mean ± SD.
Assay [4] relates to catalytic domain of SHP-1 [SHP-1(ΔSH2)]. The assay is described as follows: PTP activity assay with synthetic pY peptides as substrates, SHP-1. In kind it is biochemical. To be noted: for Km / kcat/KM: same buffer pH 7.4, three or more independent experiments; for Km: mean ± SD.
Assay [5] addresses T2, PTP1B (amino acids 1–321). The assay is described as follows: PTP activity assay with synthetic pY peptides as substrates, PTP1B. In kind it is biochemical. Put shortly:
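PTP1B catalytic fragment (residues 1–321) expressed in E. coli, quantified by Bradford against BSA. For alanine-scan peptides, kinetic constants came from fitting progress curves to the integrated Michaelis–Menten equation.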

For assay [6], the target named is T1, RPTPα (amino acids 224–802). As to conditions: literature value, ref [20]; cited from earlier work.

Usually Km stands for the concentration of substrate that gives half-maximal velocity. For orientation: kcat/KM means the turnover number divided by the Michaelis constant. What is called kcat is the maximal rate divided by the concentration of active sites.

Like-named read-outs stand apart in the source and are kept apart here. Bounds are passed on as bounds.

Sequence of catalytic domain of SHP-1 [SHP-1(ΔSH2)] (P29350 244-515 limits assumed, stated change not applied): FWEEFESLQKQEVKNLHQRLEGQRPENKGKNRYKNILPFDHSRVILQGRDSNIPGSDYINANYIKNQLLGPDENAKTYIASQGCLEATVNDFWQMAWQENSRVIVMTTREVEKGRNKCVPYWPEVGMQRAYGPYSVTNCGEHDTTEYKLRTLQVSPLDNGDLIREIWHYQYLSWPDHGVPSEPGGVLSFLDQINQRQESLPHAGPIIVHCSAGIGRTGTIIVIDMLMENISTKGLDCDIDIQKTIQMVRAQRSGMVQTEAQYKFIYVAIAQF

As for EADTApYAA, in assay [1], the Km turned out to be 1400 ± 100 µM and the specificity constant (kcat/KM) came out at 19000 M⁻¹ s⁻¹.
With Ac-AAAApYAAAA-NH2, in assay [2] (literature value), the kcat/KM was 1.3 ^b μM^−1 s^−1. The kcat/KM value in assay [2] is 1.3e+06 M⁻¹ s⁻¹.
For Ac-WDEDFpYSASA-NH2, in assay [3] (SHP-2), the “increase of kcat/KM relative to Ac-SASASpYSASA-NH2” value was 61 fold, the Km turned out to be 46 ± 10 µM and the kcat/KM amounted to 1.1e+06 M⁻¹ s⁻¹. For the same compound, in assay [3] (SHP-2 versus SHP-1), the “higher activity of SHP-2 than of SHP-1 (kcat/KM ratio)” value came to 1.6 fold. Also, in assay [1], the kcat/KM was 69000 M⁻¹ s⁻¹. Further, in assay [4] (SHP-1), the “increase of kcat/KM relative to Ac-SASASpYSASA-NH2” value stood at 54 fold, the Km amounted to 53 ± 10 µM and the kcat/KM came out at 700000 M⁻¹ s⁻¹.
With Ac-WDEDFpYAA-NH2, in assay [3] (SHP-2), the Michaelis-Menten constant (Km) was 43 ± 2 µM and the kcat/KM came to 1.1e+06 M⁻¹ s⁻¹.
Regarding Ac-EIFDFpYAA-NH2, in assay [3] (SHP-2), the Michaelis-Menten constant (Km) came out at 54 ± 6 µM and the kcat/KM is 480000 M⁻¹ s⁻¹. Besides, in assay [4] (SHP-1), the Km is 27 ± 4 µM and the kcat/KM was determined as 1.2e+06 M⁻¹ s⁻¹.
As for Ac-RTLAApYEEVH-NH2, in assay [5], the kcat/KM value amounted to 840000 M⁻¹ s⁻¹.
Ac-AVWEFpYpYAA-NH2: in assay [4] (SHP-1), the Km was found to be 7.5 ± 2 µM and the catalytic efficiency (kcat/KM) turned out to be 3.3e+06 M⁻¹ s⁻¹.
In the case of Ac-SASASpYSASA-NH2, the Km in assay [3] (SHP-2) was determined as 2300 ± 400 µM; in assay [1], 530 ± 150 µM; in assay [4] (SHP-1), 1990 ± 420 µM. Also, the kcat/KM in assay [3] (SHP-2) is 18000 M⁻¹ s⁻¹; in assay [1], 43000 M⁻¹ s⁻¹; in assay [4] (SHP-1) it was 13000 M⁻¹ s⁻¹.
Turning to Ac-ASSDDpYAA-NH2, the kcat/KM in assay [1] came out at 13000 M⁻¹ s⁻¹.
Still for that read-out and setting: the value for Ac-AAAAApYEEVH-NH2 was 39000 M⁻¹ s⁻¹.
Take Ac-ARKRIpYAA-NH2: in assay [1], the Km was determined as 490 ± 30 µM and the specificity constant (kcat/KM) was 80000 M⁻¹ s⁻¹. The kcat/KM value in assay [5] is > 10^5 M^−1 s^−1.
Consider WRKRFpYDWEF, for which, in assay [3] (SHP-2), the Km worked out at 560 ± 140 µM and the kcat/KM was 2300 M⁻¹ s⁻¹. In addition, in assay [4] (SHP-1), the Km is 780 ± 640 µM and the kcat/KM came out at 2200 M⁻¹ s⁻¹.
As to DFEDFpYAA, in assay [3] (SHP-2), the Km amounted to 23 ± 2 µM and the kcat/KM stood at 1.6e+06 M⁻¹ s⁻¹.
For the compound Ac-RTLAApYRFQK-NH2, the kcat/KM value in assay [5] came to 220000 M⁻¹ s⁻¹.
On to Ac-WDEDFpYDWEF-NH2, for which the “increase of activity relative to peptide 6 (Ac-WDEDFpYSASA-NH2)” value in assay [3] (SHP-2, C-terminal SASA replaced by acidic motif DWEF) turned out to be 6.2 fold. In assay [3] (SHP-2), the Km stood at 6.3 ± 0.4 µM and the kcat/KM is 6.8e+06 M⁻¹ s⁻¹. Further, in assay [4] (SHP-1), the kcat/KM value came to 2.3e+07 M⁻¹ s⁻¹, the Km amounted to 3.2 ± 0.3 µM and the kcat/KM was 2.3e+07 M⁻¹ s⁻¹.
Turning to Ac-WAGDDpYAA-NH2, in assay [3] (SHP-2), the Km is 68 ± 15 µM and the kcat/KM is 530000 M⁻¹ s⁻¹. Further, in assay [4] (SHP-1), the Km is 45 ± 5 µM and the kcat/KM is 1.3e+06 M⁻¹ s⁻¹. Also, in assay [4] (SHP-1 versus SHP-2), the “higher reactivity to SHP-1 than to SHP-2 (kcat/KM ratio)” value is 2.5 fold.
Take Ac-FYDIDpYAA-NH2: in assay [3] (SHP-2), the Km is 66 ± 13 µM and the kcat/KM amounted to 750000 M⁻¹ s⁻¹. For the same compound, in assay [4] (SHP-1), the Km turned out to be 28 ± 2 µM and the specificity constant (kcat/KM) is 2.4e+06 M⁻¹ s⁻¹.
Regarding Ac-RRISTpYAA-NH2, in assay [1], the Km was determined as 1200 ± 100 µM and the specificity constant (kcat/KM) worked out at 41000 M⁻¹ s⁻¹. The kcat/KM value in assay [5] was > 10^5 M^−1 s^−1.
As to WDEDFpYRWKF, in assay [3] (SHP-2), the Km was 210 ± 35 µM and the kcat/KM is 340000 M⁻¹ s⁻¹. In addition, in assay [4] (SHP-1), the Michaelis constant (Km) came out at 150 ± 15 µM and the catalytic efficiency (kcat/KM) is 280000 M⁻¹ s⁻¹.
Turning to `O=[N+]([O-])c1ccc(OP(=O)(O)O)cc1` [pNPP, reference compound], in assay [1], the Km was determined as 2700 ± 300 µM and the kcat/KM is 190 M⁻¹ s⁻¹.
Regarding DAEDFpYAA, in assay [3] (SHP-2), the Km is 28 ± 3 µM and the kcat/KM amounted to 1.1e+06 M⁻¹ s⁻¹.
As for Ac-SASASpYDWEF-NH2, in assay [3] (SHP-2), the “increase of kcat/KM relative to Ac-SASASpYSASA-NH2” value is given as 10 fold, the Km was determined as 180 ± 7 µM and the kcat/KM was found to be 190000 M⁻¹ s⁻¹. For the same compound, in assay [4] (SHP-1), the “increase of kcat/KM relative to Ac-SASASpYSASA-NH2” value is listed as 19 fold, the Km was 48 ± 9 µM and the kcat/KM is 250000 M⁻¹ s⁻¹.
In the case of Ac-FDIDIpYAA-NH2, in assay [3] (SHP-2), the Km was determined as 39 ± 5 µM and the kcat/KM came out at 770000 M⁻¹ s⁻¹. For the same compound, in assay [4] (SHP-1), the Michaelis-Menten constant (Km) was determined as 13 ± 1 µM and the kcat/KM is 2.5e+06 M⁻¹ s⁻¹.
For AYTEpYTpYAA, in assay [4] (SHP-1), the Km came to 9.1 ± 1 µM and the kcat/KM was determined as 1.9e+06 M⁻¹ s⁻¹.
With TATEPQpYQPGENL, in assay [6], the Km is 1070 ± 30 µM, the kcat was 9.7 ± 0.2 s⁻¹ and the kcat/KM was 9100 M⁻¹ s⁻¹.
Ac-ApYpYWTApYAA-NH2: the kcat/KM value in assay [5] is 1.51e+07 M⁻¹ s⁻¹.
Take `O=P(O)(O)Oc1ccccc1` [Phenyl phosphate, reference compound]: in assay [1], the kcat/KM came out at 20 M⁻¹ s⁻¹.
As for FDEDFpYAA, in assay [3] (SHP-2), the Km came to 31 ± 6 µM and the catalytic efficiency (kcat/KM) is 1e+06 M⁻¹ s⁻¹.
Turning to Ac-RTLAApYAAAA-NH2, in assay [5], the kcat/KM value came out at 510000 M⁻¹ s⁻¹.
Ac-AAAAApYRHRR-NH2: in assay [1], the Km stood at 2600 ± 200 µM and the kcat/KM was found to be 12000 M⁻¹ s⁻¹. Further, in assay [5], the kcat/KM value is on record as > 10^5 M^−1 s^−1.
As for LIEDNEpYTARQGA, in assay [6], the Km was 770 ± 20 µM, the kcat is 8.3 ± 0.2 s⁻¹ and the kcat/KM is 11000 M⁻¹ s⁻¹.
As to Ac-AKFEDTpYAA-NH2, in assay [4] (SHP-1), the Km stood at 58 ± 13 µM and the kcat/KM was 340000 M⁻¹ s⁻¹.
Consider TSTEPQpYQPGENL, for which, in assay [6], the Km was 1160 ± 140 µM, the kcat is 8.9 ± 0.5 s⁻¹ and the kcat/KM was 7700 M⁻¹ s⁻¹.
For Ac-DWEDFpYAA-NH2, in assay [3] (SHP-2), the Km turned out to be 17 ± 2 µM and the kcat/KM came out at 1.7e+06 M⁻¹ s⁻¹.
Taken in the same sequence, the figures for ADEDFpYAA were 34 ± 2 µM and 820000 M⁻¹ s⁻¹.
